# Most compounds without a hit are left out; they make up all but 4% or so of the library.
# GPR7 antagonist: human neuropeptides B/W receptor 1 antagonism. P48145. GPR7-expressing cells, fluorescence antagonist assay. inhibition, % at 4.4 µM. 290,000 tested, 1.1% active. AID 1861; in the data active = inhibition above about 16%, passing the limit was not always enough;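 also: cells stimulated with the agonist NPW; 0% = agonist with vehicle and 100% = vehicle without agonist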
# Target sequence (P48145 whole entry, looked up): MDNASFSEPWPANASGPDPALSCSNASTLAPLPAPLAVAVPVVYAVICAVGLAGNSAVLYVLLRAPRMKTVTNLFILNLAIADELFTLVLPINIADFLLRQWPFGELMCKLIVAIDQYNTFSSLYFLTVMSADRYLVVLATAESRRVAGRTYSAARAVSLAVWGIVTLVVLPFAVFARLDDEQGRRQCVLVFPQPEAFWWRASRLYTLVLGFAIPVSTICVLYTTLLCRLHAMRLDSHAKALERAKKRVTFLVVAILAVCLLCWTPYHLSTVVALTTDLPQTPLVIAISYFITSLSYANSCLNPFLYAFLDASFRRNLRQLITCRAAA
# TAAR1 ag: human TAAR1 agonism; AID 624467; activation, % at 3 µM; CHO RD-HGA16 TAAR1, Fluo-8 calcium fluorescence; vehicle wells 0%, saturating PEA agonist 100%; 360,000 tested, 0.99% active; Q96RJ0;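 active = activation above the mean activation of all test compounds in the run plus 3 SD, cut at about 38% in these data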
#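 Test system: RD-HGA16 (CHO) cells co-expressing Gα16 and hTAAR1 / Benchmarks: DMSO vehicle as 0%, PEA at EC100 as 100% / Repeats: no replicates (n 1) / Measure: % activation from peak over basal fluorescence ratio, DMSO-to-PEA scaled / Timing: 17-24 h plating, Fluo-8 75 min 37 °C, 30 min RT / Technique: kinetic Fluo-8 calcium fluorescence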
# DAGLB inhibitor: blocks human DAGLB lipase activity. Q8NCG7. inhibition, % at 5.17 µM. HEK293T DAGLB membrane lysate, EnzChek fluorogenic substrate. 340,000 tested, 0.059% active; in the data active = inhibition above about 34%;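 also: 0% = enzyme with vehicle and 100% = wells lacking enzyme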
# TAAR1 antag: antagonists of human TAAR1. inhibition, % at 3 µM. Q96RJ0. AID 624466. CHO RD-HGA16 TAAR1, Fluo-8 calcium fluorescence, antagonist. 360,000 tested, 1.5% active;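 active = inhibition above a per-plate cutoff, the mean inhibition of test compounds on that plate plus 3 SD, cut at about 49% in these data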;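 also: 0% = DMSO plus EC80 beta-PEA response and 100% = DMSO alone without agonist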
#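 Test system: hTAAR1-expressing CHO RD-HGA16 cells, Gα16-coupled; Probe or stimulus: EC80 β-phenethylamine stimulus; Compound dosing: single nominal final test compound concentration of 3 µM; Timing: 140 s kinetic read after compound, 140 s after agonist; Signal: Fluo-8 calcium-sensitive fluorescence; Measure: % inhibition of agonist calcium response; Controls: DMSO and EC80 PEA controls.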
# MPTP inh: permeability transition pore inhibition; isolated mouse mitochondria, Ca2+ swelling absorbance, 30 min; inhibition, % at 10 µM; 360,000 tested, 1.4% active; AID 602449;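 active = inhibition of 50% or more, scaled per plate between neutral and stimulator controls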;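 also: 0% = DMSO wells given calcium and 100% = 1 mM EGTA wells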
# TAAR1 ag confirm: confirmation of human TAAR1 agonists; shares compounds with TAAR1 ag; CHO RD-HGA16 TAAR1, Fluo-8 calcium fluorescence; scaled: DMSO 0%, maximal phenethylamine 100%; activation, % at 3 µM; 2,400 tested, 82% active; AID 651783;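 active = activation above a cutoff set at the run's mean compound activation plus 3 SD, cut at about 39% in these data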
# Ga16 nonsel ag: nonselective agonism, TAAR1 counter-screen; shares compounds with TAAR1 ag; CHO-Ga16 parental, Fluo-8 calcium fluorescence; normalized to maximal ATP response, DMSO zero; activation, % at 3 µM; 2,400 tested, 50% active;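 active = activation above the run cutoff, the mean activation over all tested wells plus 3 SD, cut at about 12% in these data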;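 also: 0% = DMSO wells and 100% = maximal ATP response on the peak over basal ratio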
# TAAR1 desens: human TAAR1 agonist that also desensitizes the receptor | inhibition, % at 3 µM | 2,400 tested, 46% active | CHO RD-HGA16 hTAAR1, Fluo-8 calcium, beta-PEA response inhibition | shares compounds with TAAR1 ag;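 active = inhibition above the run cutoff, the mean inhibition of all test compounds plus 3 SD, cut at about 49% in these data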;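 also: beta-PEA stimulus applied at its EC80; loss of beta-PEA calcium signal after compound pretreatment read as receptor desensitization; 0% = DMSO with beta-PEA at EC80 and 100% = DMSO alone without agonist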
# Ga16 nonsel ant: nonselective Ga16 antagonist in TAAR1 agonist counter-screen; shares compounds with TAAR1 ag; CHO-Ga16 ATP-induced calcium, Fluo-8 fluorescence; inhibition, % at 3 µM; 2,400 tested, 39% active; AID 651952;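 active = inhibition above the plate's mean compound inhibition plus 3 SD, computed per plate, cut at about 22% in these data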;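 also: 0% = EC80 ATP with DMSO and 100% = DMSO wells without ATP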
# * hit, by the source's call; · = no result shown; ! = not confirmed by another sample.
SMILES,GPR7 antagonist,TAAR1 ag,DAGLB inhibitor,TAAR1 antag,MPTP inh,TAAR1 ag confirm,Ga16 nonsel ag,TAAR1 desens,Ga16 nonsel ant
CC12CC(=O)C3C(CCC4CC(=O)C=CC43C)C1CCC2=O (stereo not drawn),·,-0.2,2.0,13.0,0.9,·,·,·,·
COC(=O)C1=C(c2cc3ccccc3s2)C[C@@H]2CC[C@H]1N2C(=O)NCc1ccco1,·,7.9,-0.8,-0.8,-0.6,·,·,·,·
CCn1cc(C=C2C(=O)NC(=O)NC2=O)c2ccccc21,-9.1,0.4,2.2,-2.0,0.1,·,·,·,·
S=C(NCCc1ccccc1)N1Cc2cc(Br)ccc2-n2nncc2C1,·,1.4,·,-8.4,2.0,·,·,·,·
COC1=C(OC)[C@]23CCc4ccc(OC)c(OC)c4[C@]2(CCN3C)CC1=O,·,-0.5,-0.5,2.2,-0.7,·,·,·,·
NCC(=O)c1ccccc1,·,88.8*,2.7,52.7*,-1.5,89.1*,6.8,87.9*,1.6
O=C(Nc1ccccc1)N1Cc2cc(Br)ccc2-n2nncc2C1,·,1.5,·,-5.5,·,·,·,·,·
Cc1ccc(NC(=O)c2cn(CCC#N)nc2-c2ccc3c(c2)OCCO3)c([N+](=O)[O-])c1,1.0,3.0,-2.4,10.7,0.2,·,·,·,·
COc1cc(O)cc2c1C(=O)OC(C)CCCC(=O)CCC/C=C\2 (stereo not drawn),-0.2,55.2*,-2.6,10.4,-0.8,30.0,26.3*,34.8,22.8*
CN(CCc1ccccc1)Cc1c[nH]c2ccccc12,-7.0,92.7*,-0.7,83.6*,1.2,95.7*,2.1,76.6*,2.5
COc1ccc(-n2nnnc2C(c2ccccc2OC(F)(F)F)N2CCC3(CC2)C(=O)NCN3c2ccccc2)cc1 (stereo not drawn),·,3.0,·,18.6,4.6,·,·,·,·
NNP(=O)(CC(=O)c1ccccc1)c1ccccc1 (stereo not drawn),-11.2,1.9,·,-9.3,0.6,·,·,·,·
O=C(NCCN1CCC2(CC1)C(=O)NCN2c1ccccc1)c1ccc(OC(F)(F)F)cc1,·,53.6*,·,96.2*,·,44.6*,40.5*,101.8*,98.3*
CCOc1cc(CNCCc2ccccc2F)ccc1OC,-6.0,18.6,1.9,3.0,1.8,·,·,·,·
CN1CC=C(c2c[nH]c3ccccc23)CC1,-10.4,2.9,2.0,-11.3,-1.8,·,·,·,·
CC(NC1=NCCS1)c1ccccc1 (stereo not drawn),6.9,·,-4.2,·,0.0,·,-0.2,·,-0.3
Cc1cccc(N2C(=O)NC(=O)/C(=C/c3ccc(-c4ccc(C(=O)O)c(Cl)c4)o3)C2=O)c1,-7.1,·,·,·,·,·,·,·,·
CC(N)Cc1ccc(O)cc1 (stereo not drawn),·,96.0*,·,54.1*!,·,94.1*,2.5,83.9*,4.6
Cc1cccc(CCNCc2cc3ccc(C)cc3[nH]c2=O)c1,-12.7,82.8*,1.7,70.4*,-0.1,99.7*,5.2,93.0*,-0.9
Cc1cccc(N2C(=O)/C(=C/N3CCN(C(=O)c4ccco4)CC3)C(=O)NC2=S)c1,-5.1,49.1*,0.4,-13.7,-1.4,60.7*,0.4,3.8,4.5
O=C(O)C1C2CCC(O2)C1C(=O)Nc1cccc(Br)c1 (stereo not drawn),-13.3,-0.2,2.3,-5.9,-0.9,·,·,·,·
Cc1ccc(C(=O)NCCN2CCC3(CC2)C(=O)NCN3c2ccccc2)cc1,·,86.5*,·,98.7*,·,52.8*,41.2*,98.2*,83.9*
CC1CN(CC(=O)c2ccccc2Cl)CC(C)O1 (stereo not drawn),-1.1,84.8*,-0.1,54.2*,-0.4,105.8*,2.8,43.5,-10.3
CC(C)S(=O)(=O)N1Cc2ccccc2-n2nncc2C1,·,-0.3,-0.9,16.1,-1.1,·,·,·,·
COc1ccccc1CCNCc1cc2c(cc1[N+](=O)[O-])OCO2,8.8,·,-0.1,·,0.4,·,3.3,·,7.2
CCN(CC)c1ccc(/C=C2/C(=O)NC(=O)N(Cc3ccco3)C2=O)cc1,5.5,44.9*,4.0,20.7,30.7,66.1*,30.0*,41.4,34.3*

# Screening data: PubChem, several laboratories
